Our source for the Activity and IC50 values is ChEMBL document CHEMBL4196133, “NF-κB and Angiogenesis Inhibitors from the Aerial Parts of Chresta martii” (J Nat Prod, 2018).

Data set [1] deals with HUVEC. The data set can be described thus: Antiangiogenic activity in HUVEC assessed as decrease in VEGF-induced anchorage junctions at 1 ug/ml after 3 days. Format: functional, cell-based. Particulars: Homo sapiens. The gist of the method:
(§1)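 HUVECs seeded on Cytodex 3 beads (400 cells/bead, 4 h at 37 °C with shaking, then 24 h), embedded in fibrin gel (fibrinogen 2.5 mg/mL, aprotinin 0.15 U/mL, thrombin) with VEGF; EGM-2 with VEGF 5 ng/mL, NHDF overlaid. Compound added after 1 h, medium renewed at 24 h then every 48 h. Imaged at 4× day 4; sprout network quantified by Angiogenesis Analyzer; ≥18 spheres, mean ± SEM, one-way ANOVA/Dunnett.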

In data set [2] the test system is HUVEC. The data set can be described thus: Antiangiogenic activity in HUVEC assessed as decrease in VEGF-induced extremities at 1 ug/ml after 3 days. Format: functional, cell-based. Particulars: Homo sapiens. The method, boiled down:
as §1

For data set [3], the system named is HUVEC. The data set can be described thus: Cytotoxicity against HUVEC at 1 ug/ml after 24 hrs by MTT assay. In kind it is cell-based. As to conditions: human. The gist of the method:
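HUVECs (1.0 × 10^4/well) in EBM2 with 0.5% FBS, settled overnight at 37 °C, 5% CO2; compound at 1 μg/mL for 24 h. MTT added for 4 h at 37 °C, formazan dissolved in DMSO, absorbance read at 595 nm.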

Data set [4] relates to HUVEC. The data set can be described thus: Antiangiogenic activity in HUVEC assessed as decrease in VEGF-induced number of total capillary length at 1 ug/ml after 3 days. As to conditions: Homo sapiens. Format: functional, cell-based. The method, boiled down:
as §1

Data set [5] can be described thus: Inhibition of TNFalpha-stimulated NF-kappaB (unknown origin) expressed in HEK293 cells incubated for 30 mins followed by TNFalpha stimulation for 4 hrs by luciferase reporter gene based luminescence assay. In kind it is cell-based. Particulars: Homo sapiens.
In data set [6] the test system is HUVEC. The data set can be described thus: Antiangiogenic activity in HUVEC assessed as decrease in VEGF-induced segments at 1 ug/ml after 3 days. In kind it is functional, cell-based. As to conditions: Homo sapiens. The gist of the method: as §1

Active and inactive are the calls of the source. The rule behind the calls is not given here.

Turning to `CC(=O)O[C@@H]1C[C@@](C)(OC(C)=O)C(=O)CC[C@@]2(C)O[C@@H]2C2OC(=O)C(CO)=C21` (some centres not stated), the outcome with HUVEC [1], in the data set on HUVEC [2], in the data set on HUVEC [4] and in the data set with HUVEC [6] was Active. For the same compound, in the data set with HUVEC [3], the Activity entry is recorded as “Non-Toxic”. The IC50 in data set [5] came out at 2400 nM.

For `CC(=O)OCC1=C2[C@@H](O)C[C@@](C)(OC(C)=O)C(=O)CC[C@@]3(C)O[C@H]3[C@H]2OC1=O`, the Activity result with HUVEC [3] is on record as “Non-Toxic”. Moreover, the IC50 in data set [5] was determined as 7800 nM.

Turning to `CCC(=O)O[C@H]1C[C@@](C)(OC(C)=O)C(=O)CC[C@@]2(C)O[C@H]2[C@H]2OC(=O)C(COC(C)=O)=C12`, the Activity result with HUVEC [3] is given as “Non-Toxic”. The compound further came in with an IC50 in data set [5] of 5100 nM.

Compound `CC(=O)OCC1=C2[C@@H](OC(C)=O)C[C@@](C)(OC(C)=O)[C@@]3(O)CC[C@@](C)(O)[C@H](OC(C)=O)[C@@]23OC1=O` registered an IC50 in data set [5] of 13600 nM.

In the case of `COc1ccc(-c2cc(=O)c3c(O)cc(O)cc3o2)cc1OC`, in the data set with HUVEC [3], the Activity entry was “Non-Toxic”.

The compound `C=C1C(=O)O[C@H]2[C@@H]1CC/C(C)=C\CC[C@@]1(C)O[C@@H]21` displayed an IC50 in data set [5] of 700 nM. That is a sub-micromolar value.

`CC(=O)OCC1=C2[C@@H](OC(C)=O)C[C@@](C)(OC(C)=O)C(=O)CC[C@@]3(C)O[C@H]3[C@H]2OC1=O`: the result in the data set on HUVEC [1], in the data set on HUVEC [2], with HUVEC [4] and with HUVEC [6] was Active. Moreover, the Activity result in the data set with HUVEC [3] is “Non-Toxic”. Also, 6500 nM corresponded to half-maximal inhibition in data set [5] (IC50).

Consider `CC(=O)OCC1=C2/C(=C/[C@]3(C)CC[C@@](O)(O3)[C@@](C)(O)C[C@H]2OC(C)=O)OC1=O`, for which the outcome in the data set with HUVEC [1], in the data set on HUVEC [2], in the data set with HUVEC [4] and in the data set on HUVEC [6] was Active. For the same compound, in the data set on HUVEC [3], the Activity entry is “Non-Toxic”. In data set [5], this compound yielded an IC50 of 1800 nM.

With `C[C@@]12/C=C3\OC(=O)C(CO)=C3[C@@H](O)C[C@@](C)(O)[C@@](O)(CC1)O2`, the outcome in the data set on HUVEC [1], with HUVEC [2], in the data set on HUVEC [4] and in the data set on HUVEC [6] was Active. Moreover, the Activity entry in the data set on HUVEC [3] is given as “Non-Toxic”. In data set [5], this compound registered an IC50 of 2200 nM.

For the compound `CC(=O)OCC1=C2/C(=C/[C@]3(C)CC[C@@](O)(O3)[C@](C)(O)C[C@@H]2O)OC1=O`, the outcome in the data set with HUVEC [1], in the data set with HUVEC [2], in the data set with HUVEC [4] and in the data set on HUVEC [6] was Active. For the same compound, the Activity result in the data set on HUVEC [3] is given as “Non-Toxic”. In data set [5], this compound showed a half-maximal inhibitory concentration (IC50) of 700 nM.
